Results from PubChem BioAssay AID1217 (Sanford-Burnham Center for Chemical Genomics, 2008).
Hit rate of the full screen: of about 190,000 compounds, about 1,300 (0.68%) were called active. Shown is part of a subset that was picked to be rich in actives. A number with no mark means an inactive call.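 The calls were made as follows: active = primary screen inhibition at 20 µM above a set limit (cut at about 50% in these data); inactive = the rest.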

Tested on: diaphorase (Clostridium kluyveri)
Assay: compounds blocking diaphorase resazurin reduction – biochemical, uHTS, resorufin fluorescence, counter-screen for diaphorase-coupled primary assays, primary screen (AID 1217);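 also: plate controls were DMSO with full reaction for no effect and wells lacking NADH for full effect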
Details: diaphorase resazurin-to-resorufin fluorescence, NADH, 16 min; at 20 µM; active compounds read high; bacterial (C. kluyveri) enzyme, not human
How it was run: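 Benchmarks: positive control wells lacking NADH, neutral wells with DMSO only. System: bacterial diaphorase enzyme (C. kluyveri). Input: 0.14 U/mL diaphorase, enzyme working solution. Detection: resorufin fluorescence, excitation 544 nm, emission 590 nm. Times: 16-min room-temperature incubation before reading.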

Structure (SMILES)	inhibition
COc1ccc(-c2csc(Nc3ccccn3)n2)cc1	10.1%
CC(=O)NC(Cc1ccccc1)C(=O)NC1CCN(c2ncccc2[N+](=O)[O-])CC1 (stereo unspecified)	15.7%
Oc1ccccc1/C=N/n1c(-c2cccs2)n[nH]c1=S	35.3%
c1ccc(-c2cc3c(NCC4COc5ccccc5O4)ncnc3s2)cc1 (stereo unspecified)	14.4%
COc1cccc(-n2c(=S)[nH]c3c(oc4ccccc43)c2=O)c1	71.4% (active)
O=C(COC(=O)/C=C/c1cccc(Cl)c1)NCCc1ccccc1	8%
O=C(CCn1ccc([N+](=O)[O-])n1)Nc1nccs1	9.2%
C/C(O)=C\c1nc(=O)c2c(C)cc(C)nc2n1-c1ccccc1	13.4%
COc1cc2c(cc1OC)C(=O)NCC(C)(C)O2	-1.5%
Cc1nn2c3ccccc3nc2n(C)c1=O	15.5%
O=C(COC(=O)c1ccccc1SCC(=O)NC1CCCCC1)NC1CCCCC1	3.2%
Cc1[nH]n(-c2ccc(Cl)cc2)c(=O)c1/C=N/n1c(C)nc2ccccc2c1=O	-6.7%
COc1ccc(CCn2c(=N)c(C(=O)NCc3ccco3)cc3c(=O)n4cccc(C)c4nc32)cc1	8.1%
CCN(CC)S(=O)(=O)c1cccc(-c2n[nH]c(=S)n2/N=C/c2ccc(C(=O)OC)cc2)c1	66.5% (active)
COc1ccc(/C=C(\NC(=O)c2ccc(OC)c(OC)c2)C(=O)NCCc2c[nH]c3ccccc23)cc1	13.6%
CC(=O)Nc1ccc(OCC(=O)NCc2ccc(C)cc2)cc1	11.1%
CC(C)c1ccc(/C=C/C(=O)NNC(=O)c2cccnc2)cc1	6.9%
Cc1nc(-c2ccc(Cl)cc2)sc1C(=O)CBr	52.6% (active)
CC(=O)Nc1ccc(NC(=O)c2sc3nc4c(c(-c5ccc(C)cc5)c3c2N)CCC4)cc1	51.1% (active)
CCc1ccc(NC(=O)Cn2nc(C)c([N+](=O)[O-])c2C)cc1	12.1%
COc1ccc(C(=O)NC(=S)NNC(=O)c2c(-c3ccccc3)noc2C)cc1	38.4%
